Our source for the IC50 values is article PMC6287413 (Drug Design, Development and Therapy, 2018).

Where a SMILES comes first, the peptide text is derived from it.

The target of the experiment is T1, PTP1B (Homo sapiens, UniProt P18031).
T1 sequence (P18031 1-435): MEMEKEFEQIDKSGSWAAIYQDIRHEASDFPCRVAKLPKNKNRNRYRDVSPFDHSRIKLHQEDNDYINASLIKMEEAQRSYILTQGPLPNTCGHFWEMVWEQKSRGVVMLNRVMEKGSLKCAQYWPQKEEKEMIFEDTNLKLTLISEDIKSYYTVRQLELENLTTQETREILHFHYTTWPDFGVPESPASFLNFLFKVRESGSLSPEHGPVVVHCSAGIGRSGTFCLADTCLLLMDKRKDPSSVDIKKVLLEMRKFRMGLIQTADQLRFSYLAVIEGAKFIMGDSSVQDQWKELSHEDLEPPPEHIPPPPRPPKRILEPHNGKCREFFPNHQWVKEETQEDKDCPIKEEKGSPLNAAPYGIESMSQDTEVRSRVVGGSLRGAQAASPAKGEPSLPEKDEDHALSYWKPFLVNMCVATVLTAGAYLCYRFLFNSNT
Description: Inhibitory activity analysis with recombinant PTP1B phosphatase. Format: biochemical. In short, it runs like this: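 Recombinant phosphatase at 1.5 µg/mL […] final in 10 mM HEPES, pH 7.4. Each enzyme was left untreated (control) or treated with peptide solutions over a range of concentrations and incubation times, at 37°C. Para-nitrophenyl phosphate (2 mM) was the chromogenic substrate, read at 405 nm. Every experiment was run three or more times.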
Take `N[C@@H](Cc1ccccc1)C(=O)N[C@@H](Cc1ccccc1)C(=O)N[C@@H](CC(=O)O)C(=O)O` [Phe-Phe-Asp] (H-Phe-Phe-Asp-OH): the IC50 (in general, the point on the concentration scale where inhibition reaches its midpoint) was found to be 104 ± 15.9 µM. Next, `N[C@@H](Cc1ccccc1)C(=O)N[C@@H](CC(=O)O)C(=O)N[C@@H](Cc1ccccc1)C(=O)O` [Phe-Asp-Phe] (H-Phe-Asp-Phe-OH): 255 ± 29.4 µM. Under `N[C@@H](CC(=O)O)C(=O)N[C@@H](Cc1ccccc1)C(=O)O` [Asp-Phe] (H-Asp-Phe-OH) stands 52.6 ± 3.7 µM; under `N[C@@H](Cc1ccccc1)C(=O)N[C@@H](CC(=O)O)C(=O)O` [Phe-Asp] (H-Phe-Asp-OH), 52.1 ± 1.4 µM.
